Test results reported in ChEMBL document CHEMBL1141286, “Benzochromenones from the marine crinoid Comantheria rotula inhibit hypoxia-inducible factor-1 (HIF-1) in cell-based reporter assays and differentially suppress the growth of certain tumor cell lines” (J Nat Prod, 2007).
Calls of active or inactive are those of the source. The rule behind the calls is not given here.

What was measured:
T47D [1] = assay: Inhibition of 1,10-phenanthroline-induced VEGF protein secretion in human T47D cells at 10 uM after 16 hrs by ELISA; format: functional, cell-based
How it was run: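 T47D cells stimulated with 1,10-phenanthroline, compound at 10 μM; secreted VEGF in conditioned media by ELISA, normalized to cell-lysate protein.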

[2] = DPPH radical scavenging activity relative to Trolox; format: functional; design: concentration or dose not given beside the values
How it was run: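 Compounds were made up as DMSO stocks and diluted in isopropanol to a final 10 μM. Each was mixed with DPPH in isopropanol at 10 μM or 30 μM DPPH, and absorbance was read at 515 nm. Scavenging was calculated as [1 − OD515(compound)/OD515(control)] × 100, then expressed as a percentage of Trolox activity. One experiment was run in triplicate.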

K562 = assay: Growth inhibition of human K562 cells; format: functional
A549 = assay: Growth inhibition of human A549 cells; format: functional
EKVX = assay: Growth inhibition of human EKVX cells; format: functional
HOP-62 = assay: Growth inhibition of human HOP62 cells; format: functional
HOP-92 = assay: Growth inhibition of human HOP92 cells; format: functional
NCI-H226 = assay: Growth inhibition of human NCI-H226 cells; format: functional
NCI-H23 = assay: Growth inhibition of human NCI-H23 cells; format: functional
NCI-H322M = assay: Growth inhibition of human NCI-H322M cells; format: functional
NCI-H460 = assay: Growth inhibition of human NCI-H460 cells; format: functional
HCT-116 = assay: Growth inhibition of human HCT116 cells; format: functional
KM12 = assay: Growth inhibition of human KM12 cells; format: functional
SF-268 = assay: Growth inhibition of human SF268 cells; format: functional
SF-295 = assay: Growth inhibition of human SF295 cells; format: functional
SF-539 = assay: Growth inhibition of human SF539 cells; format: functional
SNB-19 = assay: Growth inhibition of human SNB19 cells; format: functional
U-251 = assay: Growth inhibition of human U251 cells; format: functional
LOX IMVI = assay: Growth inhibition of human LOXIMVI cells; format: functional
Malme-3M = assay: Growth inhibition of human MALME-3M cells; format: functional
UACC-62 = assay: Growth inhibition of human UACC62 cells; format: functional
OVCAR-5 = assay: Growth inhibition of human OVACAR5 cells; format: functional
OVCAR-8 = assay: Growth inhibition of human OVACAR8 cells; format: functional
SK-OV-3 = assay: Growth inhibition of human SK-OV3 cells; format: functional
ACHN = assay: Growth inhibition of human ACHN cells; format: functional
CAKI-1 = assay: Growth inhibition of human CAKI1 cells; format: functional
RXF 393 = assay: Growth inhibition of human RXF393 cells; format: functional
UO-31 = assay: Growth inhibition of human UO31 cells; format: functional
PC-3 = assay: Growth inhibition of human PC3 cells; format: functional
DU-145 = assay: Growth inhibition of human DU145 cells; format: functional
MCF7 = assay: Growth inhibition of human MCF7 cells; format: functional
NCI/ADR-RES = assay: Growth inhibition of human NCI/ADR-RES cells; format: functional
MDA-MB-231 = assay: Growth inhibition of human MDA-MB-231 cells; format: functional
MDA-MB-435 = assay: Growth inhibition of human MDA-MB-435 cells; format: functional
BT-549 = assay: Growth inhibition of human BT549 cells; format: functional
T47D [3] = assay: Growth inhibition of human T47D cells; format: functional
[4] = Inhibition of 1,10-phenanthroline-induced HIF1 activation in T47D cells by TK-luciferase assay; format: cell-based; settings: Homo sapiens
How it was run: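 HIF-1 reporter (pHRE-TK-Luc) assays in transfected PC-3 or T47D cells; HIF-1 induced by hypoxia or by the hypoxia mimetic 1,10-phenanthroline (10 μM); compounds at half-log concentrations; luciferase activity measured; IC50 from experiments in triplicate.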

[5] = read-out: Log LC50 (the source's name) (converted)

For `CCCc1cc(=O)c2c(O)c3c(OC)cc(O)cc3cc2o1`, the Activity (T47D [1]) was “inactive”, the Activity [2] was 40% and the GI50 (K562) was 18.2 µM. For the same molecule, the CC50 (K562; [5]) was greater than 100 µM, the TGI (K562; read-out: Log TGI (converted)) was 56.2 µM and the GI50 (A549) was 19.1 µM. It also gave a CC50 (A549; [5]) greater than 100 µM, a TGI (A549; read-out: Log TGI (converted)) of 50.1 µM and a GI50 (EKVX) of 28.8 µM. The CC50 (EKVX; [5]) was greater than 100 µM, the TGI (EKVX; read-out: Log TGI (converted)) was 97.7 µM and the GI50 (HOP-62) was 22.9 µM. For the same molecule, the CC50 (HOP-62; [5]) was greater than 100 µM, the TGI (HOP-62; read-out: Log TGI (converted)) was 56.2 µM and the GI50 (HOP-92) was 17.4 µM. The CC50 (HOP-92; [5]) was greater than 100 µM, the TGI (HOP-92; read-out: Log TGI (converted)) was 46.8 µM and the GI50 (NCI-H226) was 17.8 µM. The CC50 (NCI-H226; [5]) was greater than 100 µM, the TGI (NCI-H226; read-out: Log TGI (converted)) was 45.7 µM and the GI50 (NCI-H23) was 22.4 µM. For the same molecule, the CC50 (NCI-H23; [5]) was greater than 100 µM, the TGI (NCI-H23; read-out: Log TGI (converted)) was 49 µM and the GI50 (NCI-H322M) was 26.3 µM. For the same molecule, the CC50 (NCI-H322M; [5]) was greater than 100 µM, the TGI (NCI-H322M; read-out: Log TGI (converted)) was greater than 100 µM and the GI50 (NCI-H460) was 17.8 µM. For the same molecule, the CC50 (NCI-H460; [5]) was greater than 100 µM, the TGI (NCI-H460; read-out: Log TGI (converted)) was 42.7 µM and the GI50 (HCT-116) was 18.6 µM. The CC50 (HCT-116; [5]) was 75.9 µM, the TGI (HCT-116; read-out: Log TGI (converted)) was 37.2 µM and the GI50 (KM12) was 17.4 µM. It also gave a CC50 (KM12; [5]) of 93.3 µM, a TGI (KM12; read-out: Log TGI (converted)) of 39.8 µM and a GI50 (SF-268) of 20.4 µM. It also gave an LC50 (SF-268) greater than 100 µM, a TGI (SF-268; read-out: Log TGI (converted)) of 58.9 µM and a GI50 (SF-295) of 24.5 µM. The LC50 (SF-295) was greater than 100 µM, the TGI (SF-295; read-out: Log TGI (converted)) was 77.6 µM and the GI50 (SF-539) was 19.5 µM. The LC50 (SF-539) was 81.3 µM, the TGI (SF-539; read-out: Log TGI (converted)) was 39.8 µM and the GI50 (SNB-19) was 32.4 µM. It also gave an LC50 (SNB-19) of 100 µM, a TGI (SNB-19; read-out: Log TGI (converted)) of 100 µM and a GI50 (U-251) of 16.2 µM. For the same molecule, the LC50 (U-251) was 95.5 µM, the TGI (U-251; read-out: Log TGI (converted)) was 38.9 µM and the GI50 (LOX IMVI) was 16.6 µM. The LC50 (LOX IMVI) was 63.1 µM, the TGI (LOX IMVI; read-out: Log TGI (converted)) was 32.4 µM and the GI50 (Malme-3M) was 25.1 µM. The CC50 (Malme-3M; [5]) was 100 µM, the TGI (Malme-3M; read-out: Log TGI (converted)) was 64.6 µM and the GI50 (UACC-62) was 15.5 µM. The LC50 (lethal concentration, 50% cell kill) (UACC-62) was 57.5 µM, the TGI (UACC-62; read-out: Log TGI (converted)) was 29.5 µM and the GI50 (OVCAR-5) was 25.1 µM. For the same molecule, the LC50 (OVCAR-5) was greater than 100 µM, the TGI (OVCAR-5; read-out: Log TGI (converted)) was 60.3 µM and the GI50 (OVCAR-8) was 28.8 µM. The LC50 (OVCAR-8) was greater than 100 µM, the TGI (OVCAR-8; read-out: Log TGI (converted)) was greater than 100 µM and the GI50 (SK-OV-3) was 32.4 µM. The LC50 (SK-OV-3) was greater than 100 µM, the TGI (SK-OV-3; read-out: Log TGI (converted)) was 85.1 µM and the GI50 (ACHN) was 22.4 µM. For the same molecule, the CC50 (ACHN; [5]) was greater than 100 µM, the TGI (ACHN; read-out: Log TGI (converted)) was 64.6 µM and the GI50 (CAKI-1) was 30.2 µM. For the same molecule, the LC50 (CAKI-1) was greater than 100 µM, the TGI (CAKI-1; read-out: Log TGI (converted)) was greater than 100 µM and the GI50 (RXF 393) was 18.2 µM. For the same molecule, the LC50 (RXF 393) was greater than 100 µM, the TGI (RXF 393; read-out: Log TGI (converted)) was 47.9 µM and the GI50 (UO-31) was 16.2 µM. The LC50 (UO-31) was greater than 100 µM, the TGI (UO-31; read-out: Log TGI (converted)) was 42.7 µM and the GI50 (PC-3) was 20.4 µM. It also gave an LC50 (PC-3) greater than 100 µM, a TGI (PC-3; read-out: Log TGI (converted)) of 67.6 µM and a GI50 (DU-145) of 18.2 µM. For the same molecule, the CC50 (DU-145; [5]) was greater than 100 µM, the TGI (DU-145; read-out: Log TGI (converted)) was 45.7 µM and the GI50 (MCF7) was 25.1 µM. The LC50 (MCF7) was greater than 100 µM, the TGI (MCF7; read-out: Log TGI (converted)) was 60.3 µM and the GI50 (NCI/ADR-RES) was 26.3 µM. For the same molecule, the LC50 (concentration killing 50% of cells) (NCI/ADR-RES) was greater than 100 µM, the TGI (NCI/ADR-RES; read-out: Log TGI (converted)) was 75.9 µM and the GI50 (MDA-MB-231) was 15.5 µM. It also gave an LC50 (MDA-MB-231) greater than 100 µM, a TGI (MDA-MB-231; read-out: Log TGI (converted)) of 45.7 µM and a GI50 (MDA-MB-435) of 20.9 µM. The LC50 (MDA-MB-435) was greater than 100 µM, the TGI (MDA-MB-435; read-out: Log TGI (converted)) was 57.5 µM and the GI50 (BT-549) was 18.2 µM. For the same molecule, the LC50 (BT-549) was 95.5 µM, the TGI (BT-549; read-out: Log TGI (converted)) was 41.7 µM and the GI50 (T47D [3]) was 20.9 µM. It also gave an LC50 (T47D [3]) greater than 100 µM, a TGI (T47D [3]; read-out: Log TGI (converted)) of 93.3 µM and an IC50 [4] of 0.6 µM.
